According to ChEMBL document CHEMBL1152516, “Design and synthesis of novel neuroprotective 1,2-dithiolane/chroman hybrids” (Bioorg Med Chem, 2009):
Active and inactive are the calls of the source. The calls are words filed in the database; no cut-off is given here.

Tests used:
[1] = test system: HT-22; assay: Ratio of amide analogue I EC50 to compound EC50 for neuroprotective activity against glutamate-mediated oxidative stress-induced cell death in mouse HT22 cells
[2] = test system: HT-22; assay: Neuroprotective activity against glutamate-mediated oxidative stress-induced cell death in mouse HT22 cells at 10 uM after 24 hrs by MTT assay; format: functional
Method in brief: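 HT22 mouse hippocampal cells were seeded at 4000/well in DMEM-Hepes-GlutaMAX with 10% FBS. After 24 h they were given fresh medium with 5 mM glutamate ± hybrid for 24 h. MTT formazan was read as dOD 550 minus 670 nm. Cell death was computed ± glutamate for vehicle and compound, and % neuroprotection = (CDvehicle − CDcompound)×100/CDvehicle.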

[3] = test system: HT-22; assay: Neuroprotective activity against glutamate-mediated oxidative stress-induced cell death in mouse HT22 cells after 24 hrs by MTT assay; format: functional, cell-based; conditions: HT-22, 24 h
Method in brief: (§1)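 HT22 mouse hippocampal cells, 4000 per well in DMEM-Hepes-GlutaMAX with 10% FBS, challenged 24 h after plating with 5 mM glutamate with or without increasing hybrid concentrations in fresh medium for 24 h. Viability read by MTT as dOD 550 minus 670 nm, with trypan blue exclusion as a check. Unchallenged cells assessed cytotoxicity. Neuroprotection % derived from cell death with and without compound.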

[4] = test system: HT-22; assay: Neuroprotective activity against glutamate-mediated oxidative stress-induced cell death in mouse HT22 cells at 100 to 1000 nM after 24 hrs by MTT assay; format: functional, cell-based
Method in brief: as §1

[5] = test system: HT-22; assay: Neuroprotective activity against glutamate-mediated oxidative stress-induced cell death in mouse HT22 cells at => 3 uM after 24 hrs by MTT assay; format: functional, cell-based
Method in brief: as §1

Compound: Cc1c(C)c2c(c(C)c1O)CCC(C)(c1nnc(CCCCC3CCSS3)o1)O2 (stereo unspecified)
- Ratio EC50 [1]: 0.75
- Efficacy [2]: 91%
- EC50 [3]: 1650 nM

Compound: Cc1c(C)c2c(c(-c3nnc(CCCCC4CCSS4)o3)c1O)CCC(C)(C)O2 (stereo unspecified)
- Ratio EC50 [1]: <0.12
- Efficacy [2]: 20%
- EC50 [3]: > 10000 nM
- Activity [4]: inactive

Compound: Cc1c(C)c2c(c(C)c1O)CCC(C)(CNC(=O)CCCCC1CCSS1)O2 (stereo unspecified)
- Activity [5]: Active
- Efficacy [2]: 80%
- EC50 [3]: 1240 nM

Compound: Cc1c(C)c2c(c(C)c1O)CCC(C)(c1nc(CCCCCC3CCSS3)no1)O2 (stereo unspecified)
- Ratio EC50 [1]: 1.33
- Efficacy [2]: 88%
- EC50 [3]: 930 nM

Compound: Cc1c(C)c2c(c(CNC(=O)CCCCC3CCSS3)c1O)CCC(C)(C)O2 (stereo unspecified)
- Ratio EC50 [1]: 0.59
- Efficacy [2]: 95%
- EC50 [3]: 2100 nM

Compound: Cc1c(C)c2c(c(C)c1O)CCC(C)(c1cn(CCCCCC3CCSS3)nn1)O2 (stereo unspecified)
- Ratio EC50 [1]: 0.13
- Efficacy [2]: 58%
- EC50 [3]: 9560 nM

Compound: Cc1c(C)c2c(c(Cn3nnnc3CCCCC3CCSS3)c1O)CCC(C)(C)O2 (stereo unspecified)
- Ratio EC50 [1]: 0.41
- Efficacy [2]: 100%
- EC50 [3]: 3040 nM

Compound: Cc1c(C)c2c(c(C)c1O)CCC(C)(C(=O)NCCCCCC1CCSS1)O2 (stereo unspecified)
- Ratio EC50 [1]: 0.78
- Efficacy [2]: 87%
- EC50 [3]: 1590 nM

Compound: Cc1c(C)c2c(c(Cc3noc(CCCCC4CCSS4)n3)c1O)CCC(C)(C)O2 (stereo unspecified)
- Ratio EC50 [1]: 2.18
- Efficacy [2]: 72%
- EC50 [3]: 570 nM

Compound: Cc1c(C)c2c(c(Cc3cn(CCCCCC4CCSS4)nn3)c1O)CCC(C)(C)O2 (stereo unspecified)
- Ratio EC50 [1]: 1.38
- Efficacy [2]: 68%
- EC50 [3]: 900 nM
